# AP ELISA ortho – orthogonal test for alternative complement pathway inhibitors | actives 0.08% (n = 62,000) | inhibition, % at 5 µM | Human serum alternative complement pathway, LPS-coated ELISA, C3 deposition; tested in compound mixtures;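 active means inhibition above 30% in each of the two pooled mixtures holding the compound, so the lower value exceeds 30%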
#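 Assay system: Human serum alternative complement pathway, C3 deposition on LPS-coated wells | Incubation: 1 h serum-compound exposure at 37 °C | Doses: 5 µM per compound in ten-compound mixtures | Read-out: Percent inhibition | Technique: ELISA with HRP anti-human C3 antibody, TMB substrate, absorbance 450 nm | Replication: Two pool placements per compound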
# PLAP act – activates human placental alkaline phosphatase | P05187 | actives 1.2% (n = 96,000) | activation fold at 20 µM | purified PLAP enzyme, luminescent substrate read-out; stronger effect = higher value; in the data active means activation fold above about 2
# HePTP inh – inhibitors of human HePTP phosphatase | recombinant HePTP phosphatase activity, OD absorbance | actives 0.64% (n = 110,000) | P35236 | inhibition, % at 20 µM; in the data active means inhibition above about 50%
# Target sequence (P35236 whole entry, looked up): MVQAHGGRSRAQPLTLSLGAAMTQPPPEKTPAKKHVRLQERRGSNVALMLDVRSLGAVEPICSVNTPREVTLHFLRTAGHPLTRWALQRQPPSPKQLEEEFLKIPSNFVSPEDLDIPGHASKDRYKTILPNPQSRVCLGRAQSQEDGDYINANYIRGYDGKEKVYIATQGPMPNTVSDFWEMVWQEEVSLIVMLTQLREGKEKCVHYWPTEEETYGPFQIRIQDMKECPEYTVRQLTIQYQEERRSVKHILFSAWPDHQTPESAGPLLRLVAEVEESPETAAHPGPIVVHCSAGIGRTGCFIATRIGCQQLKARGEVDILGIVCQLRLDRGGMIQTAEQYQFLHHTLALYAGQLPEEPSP
# E coli WT exp – E. coli BW25113 growth inhibition, expanded screen | OD600 absorbance | growth inhibition, % at 100 µM | actives 0.15% (n = 98,000) | AID 710;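 active means growth inhibition above about 50% at one test dose, limit read from the data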;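 further: growth measured after 20 h incubation at 37 °C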
# Ecoli tolC – growth inhibitors of E. coli BW25113 tolC mutant; OD615; growth inhibition, % at 10 µM (by protocol); actives 2.2% (n = 65,000);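 active means growth inhibition at or above a cutoff equal to the mean over every tested compound plus 3 SD, cut at about 60% in these data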;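 further: growth measured after 20 h incubation at 37 °C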
#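 Test system: E. coli BW25113 ΔtolC::kan bacteria; incubation: 37 °C, 20 h exposure; medium: LB broth supplemented with 50 µg/mL kanamycin; read-out basis: percent growth inhibition; signal: A615 absorbance measurement; compound: 10 µM final, single dose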
# Numbers stand for hits; 0 = inactive; - = no result shown; ! = not active in a repeat. In the library only some 2.3% were active in any assay of this set; here they are far more common.
SMILES,AP ELISA ortho,PLAP act,HePTP inh,E coli WT exp,Ecoli tolC
CCOC(=O)c1c(-c2ccc(C)o2)csc1NC(=O)CN1CCOCC1,-,0,-,0,-
O=C(c1cc2nc(-c3ccco3)cc(C(F)(F)F)n2n1)N1CCN(c2ccc(F)cc2)CC1,0,0,0,0,65
Fc1ccc(CSc2nnc(-c3cnccn3)n2Cc2ccco2)cc1,0,0,0,0,0
CC(C)COc1ccc(Cc2c(O)nc(N)[nH]c2=O)cc1,-,-,0,-,-
COc1cccc(OCC(=O)NNC(=O)c2ccccc2C)c1,-,-,0,-,-
CCN(CC)c1ccc(N2C(=O)/C(=C/c3cccc([N+](=O)[O-])c3)SC2=S)cc1,-,-,0,-,-
COCCn1nnnc1CN1CCC(O)(c2cccc(C(F)(F)F)c2)CC1,0,0,0,0,0
Cc1cc(Cl)ccc1OCC(O)CNC(C)C (centres undefined),-,-,0,-,-
O=C1C(Cl)=C(N2CCCCC2)C(=O)C(Cl)=C1/C=C/N1CCCCC1,-,-,102,-,-
Cc1ccc(NCc2nnc(SCC(=O)NCc3ccco3)n2CC2CCCO2)cc1Cl (centres undefined),0,0,0,0,0
O=C(/C=C/c1ccccc1Cl)NCc1ccccn1,-,-,0,-,-
CCCCNC(=O)CCC(=O)Nc1ccc2nc(N3CCOCC3)cc(C)c2c1,0,0,0,0,0
CSc1ncc(Cl)c(C(=O)Nc2nnc(SC/C=C/c3ccccc3)s2)n1,-,2.3,-,0,-
COc1ccc(-c2nnc(NC(=O)c3ccc(S(=O)(=O)N4COCC4(C)C)cc3)o2)cc1,0,0,0,0,99.7
O=C(Nc1ccccc1)c1ccc(NS(=O)(=O)c2ccc(Br)cc2)cc1,-,-,0,-,-
COc1cc(C=O)ccc1OCCN1CCOCC1,-,-,102.7,-,-
Cc1cccc(C)c1NC(=S)NNc1ncc(C(F)(F)F)cc1Cl,-,2.1,-,0,-
CCOCCOC(=O)c1cccc(NC(=O)/C=C/c2ccc(Cl)cc2Cl)c1,-,-,0,-,-
O=C(CN1C(=O)CCC1=O)Nc1cccc2ccccc12,-,-,0,-,-
CC1(C)Cc2ccccc2-c2nnc(SCC(=O)Nc3ccc4c(c3)OCO4)n21,56,0,0,0,0
Oc1c(C(c2cccs2)N2CCN(c3cccc(Cl)c3)CC2)sc2ncnn12 (centres undefined),0,0,0,0,100.0
Cc1ccc(NCc2nnc(SCCN3CCCCC3)n2CC2CCCO2)cc1Cl (centres undefined),0,2,0,0,0
CCc1nnc(NC(=O)c2ccc(S(=O)(=O)N(CCOC)CCOC)cc2)o1,0,0,0,0,0
C/C(=N\Nc1nc2c(s1)CCCC2)c1ccccc1,-,2.3,-,0,-
CN1C(=O)C(=O)/C(=C(\O)c2ccc(Cl)cc2)C1c1cccc([N+](=O)[O-])c1 (centres undefined),-,-,0,-,-
SMILES,AP ELISA ortho,PLAP act,HePTP inh,E coli WT exp,Ecoli tolC
N/C(=N\c1nc2c(c(=O)[nH]1)CCCC2)Nc1ccccc1Sc1ccccc1,-,2,-,0,-
COc1cc2c(C(=O)Nc3ccc4c(c3)OCO4)cn(CC(C)C)c(=O)c2cc1OC,0,2.4,0,0,0
CC1=C/C(=N\N=C2\NC(=O)C(CC(=O)Nc3ccc(Cl)cc3)S2)CC(C)(C)C1 (centres undefined),-,-,0,-,-
CCc1nc(N2CCCCC2C)c2oc3ccccc3c2n1 (centres undefined),0,0,0,0,100
COC(=O)c1ccc(Oc2nc(N3CCCCC3)nc(N3CCOCC3)n2)cc1,0,0,0,0,65.7
COc1cccc(C(=O)Nc2sc(C)c(C)c2C(N)=O)c1,-,-,0,-,-
Cc1cccc(NC(=O)C(=O)NCc2ccc3c(c2)OCO3)c1,-,-,0,-,-
O=C(Nc1ncc(Br)s1)C(Cc1ccccc1)n1cccc1 (centres undefined),0,0,0,0,96
O=C(N/N=C/C=C/c1ccccc1)c1n[nH]c2c1CCC2,-,2.4,-,0,-
COc1ccc(C(=O)CSc2nnc(-c3ccc(S(=O)(=O)N4CCOCC4)cc3)o2)cc1,0,0,0,0,0
Cc1ccc(-c2noc(CSc3nnnn3C3CCCCC3)n2)cc1,0,0,0,0,72.6
CCOC(=O)c1c(NC(=O)c2ccncc2)sc(C(C)=O)c1C,-,-,105.4,-,-
Cc1ccc(Cl)cc1N1CCN(Cc2nc3ccsc3c(=O)[nH]2)CC1,-,2.3,-,0,-
O=C(O)/C=C/c1cccc(N2C(=O)C=CC2=O)c1,-,-,89,-,-
N#CC(C#N)=NNc1ccccc1C(=O)O,-,-,0,-,-
COC(=O)c1ccc(/C=N/NC(=O)COc2ccc(I)cc2)cc1,-,-,0,-,-
CCN1CCN(C(=O)c2ccc3c(=O)n(C4CCCC4)c(=S)[nH]c3c2)CC1,0,0,0,0,0
Cc1ccc2c(c1)NC(c1ccc3c(c1)OCO3)C1=C(CC(c3ccccc3)CC1=O)N2 (centres undefined),-,-,0,-,-
O=C(c1ccc2c(=O)n(C3CCCC3)c(=S)[nH]c2c1)N1CCN(C2CCCCC2)CC1,0,0,0,0,68
Cc1sc2nc(CN(C(=O)c3cccs3)C3CCCC3)[nH]c(=O)c2c1C,0,0,0,0,0
C=CCc1c(C)nc(C)nc1N/N=C/c1ccc([N+](=O)[O-])cc1,-,0,-,0,-
CCOC(=O)/C(=C(/C)NCc1ccccc1)c1c(O)cc(Br)c(O)c1Br,-,-,0,-,-
Cc1cc(C)c2ccc(NN)nc2c1O,-,2,-,0,-
CCc1ccc(S(=O)(=O)Nc2cc3c(C(=O)O)c(C)oc3c3ccccc23)cc1,-,-,0,-,-
Cc1ccc(S(=O)(=O)Nc2cccc(-c3cn4ccsc4n3)c2)cc1,0,0,0,0,82.9
C=C(C)C1CCC(C)=C1COC(=O)Nc1ccccc1 (centres undefined),0,0,0,0,78
COc1cc2c(cc1OC)C(c1ccc(C)o1)SC(c1ccc(C)o1)=N2 (centres undefined),-,-,0,-,-
CCCn1nnc(NC(=O)COc2ccc(C3CCCCC3)cc2)n1,0,0,0,0,100
c1ccc2oc(SCc3nc4ccccc4s3)nc2c1,0,0,0,0,61.5

# Source: PubChem (several laboratories)
